From PubChem
Compounds with a hit are over-represented: about 1.1% of the library has one in this group of screens.
PMI act – activators of human PMI, primary screen, biochemical, fluorescence intensity, near-Km mannose 6-phosphate. Mannose-6-phosphate isomerase (Homo sapiens), P34949. 0.005% of 190,000 active. activation factor at 20 µM. purified human PMI, coupled resazurin fluorescence, 20 min; stronger effect = higher value; 1 = vehicle control, 0 substrate-free wells;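 active = activation factor of 2 or more at 20 µM, relative to plate controls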
Target sequence (P34949 whole entry, looked up): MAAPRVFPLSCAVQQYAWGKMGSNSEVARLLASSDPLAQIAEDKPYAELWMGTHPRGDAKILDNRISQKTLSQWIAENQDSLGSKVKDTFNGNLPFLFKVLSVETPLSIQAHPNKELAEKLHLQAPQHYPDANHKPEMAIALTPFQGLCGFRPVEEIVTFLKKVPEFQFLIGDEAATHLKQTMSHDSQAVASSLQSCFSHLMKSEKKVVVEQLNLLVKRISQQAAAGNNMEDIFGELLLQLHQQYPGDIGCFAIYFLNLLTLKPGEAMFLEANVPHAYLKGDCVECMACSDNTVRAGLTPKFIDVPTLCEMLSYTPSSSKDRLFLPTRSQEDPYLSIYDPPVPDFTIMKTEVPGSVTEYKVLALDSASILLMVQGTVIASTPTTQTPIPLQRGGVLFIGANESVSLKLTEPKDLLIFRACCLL
Redox H2O2 prof – compounds producing H2O2 with reducing agent – biochemical, NIH compound library profiling, artefact control for MLSCN library redox annotation, primary screen | DTT-dependent redox cycling H2O2, phenol red/HRP absorbance; 100% = 100 µM peroxide control, 0% = buffer | activation, % at 10 µM | 0.03% of 200,000 active | AID 878, 2007;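 active = activation of at least 50% relative to the plate's high and low controls in the primary single-dose screen; inactive = activation below 50%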;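 note: compound incubated with DTT at 0.8 mM final as the reducing agent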
Diaphorase inh – diaphorase inhibitors and chemical oxidizers, primary screen, counter-screen for diaphorase-coupled primary assays, biochemical, uHTS, resorufin fluorescence | diaphorase resazurin-to-resorufin fluorescence, NADH, 16 min; bacterial (C. kluyveri) enzyme, not human | inhibition, % at 20 µM | 0.69% of 190,000 active | AID 1217, 2008;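 active = primary screen inhibition at 20 µM above a set limit, cut at about 50% in these data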;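 note: plate controls were DMSO with full reaction for no effect and wells lacking NADH for full effect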
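Assay system: diaphorase enzyme from Clostridium kluyveri; Input: enzyme working solution with 0.14 U/mL diaphorase; Timing: 16 min at room temperature; Technique: resorufin fluorescence, excitation 544 nm, emission 590 nm; Benchmarks: positive control minus NADH, DMSO neutral control.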
PMI act hi M6P – human PMI activators, high substrate, primary screen, biochemical, fluorescence intensity, near-saturating mannose 6-phosphate | activation factor at 20 µM | AID 1216, 2008 | 0.34% of 190,000 active | Mannose-6-phosphate isomerase (Homo sapiens), P34949 | coupled PMI enzyme assay, resazurin fluorescence, 20 min; stronger effect = higher value; 1 = untreated enzyme, 0 = substrate-free blank;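 active = activation factor of 2 or more at 20 µM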
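Test system: human phosphomannose isomerase with PGI, G6PDH, diaphorase coupling enzymes; Amount: PMI at 15 ng/mL final; Reagent: Mannose-6-phosphate 1.0 mM (near-saturating) plus 0.22 mM NADP+; Timing: 20 min, room temperature; Technique: resorufin fluorescence at Ex 544/Em 590 nm; Dosing: 20 µM single dose.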
G6PDH counter – L. mesenteroides G6PDH inhibitors, counter-screen for G6PDH-coupled screening assays, biochemical, Leuconostoc mesenteroides enzyme; inhibition, % at 5 µM; Purified L. mesenteroides G6PDH, diaphorase/resazurin coupled fluorescence, 45 min; 0.12% of 200,000 active; in the data active = inhibition above about 50%
Diaphorase act – compounds boosting diaphorase resazurin reduction – biochemical, uHTS, resorufin fluorescence, counter-screen for diaphorase-coupled primary assays, primary screen; Diaphorase/resazurin coupled assay, 16 min; stronger effect = higher value; 1 = vehicle wells, 0 = NADH-free wells; activation factor at 20 µM; 0.005% of 190,000 active; AID 1229, 2008;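 active = diaphorase activity raised at least twofold by the compound at 20 µM; inactive = activation factor below 2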
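Material: bacterial diaphorase enzyme (C. kluyveri); amount: enzyme 0.07 U/mL final; reagent: NADH substrate 0.114 mM plus resazurin dye 0.1 mM, final; doses: single compound dose of 20 µM, 1% DMSO final; timing: 16 min enzyme reaction, ambient temperature; measured by: fluorescence of resorufin, 544 nm excitation, 590 nm emission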
Redox H2O2 DR – generates H2O2 by DTT-dependent redox cycling, confirmed in dose response. 40% of 60 active. AID 1234. shares compounds with Redox H2O2 prof. phenol red-HRP absorbance. EC50, µM;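 active = EC50 under a set limit for hydrogen peroxide production with the reducing agent DTT present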
The depositor's hits bear a star; . = no result shown.

SMILES	PMI act	Redox H2O2 prof	Diaphorase inh	PMI act hi M6P	G6PDH counter	Diaphorase act	others
COC(=O)c1cc2n3ccccc3c(C)c(-c3ccccc3)c-2c1C(=O)OC	1	0	57*	1	-4	0.4
CC(C)CSc1n[nH]c(=S)s1	0.8	0	42	1.4	0	0.6
Cc1ccc(S(=O)(=O)N2CCCCC2)c(C)c1NS(C)(=O)=O	1	-1	-3	1.1	3	1
CC(CN1CCOCC1)OC(=O)c1ccc(Br)cc1 (stereo unspecified)	0.7	-1	34	0.5	57*	0.7
O=C(NN=C1CCCC1)c1n[nH]c2c1CCCC2	1	68*	4	1	4	1	Redox H2O2 DR=>50
Cc1[nH]n(-c2ccccc2)c(=O)c1C=Nc1ccc2[nH]c(=O)[nH]c2c1	0.9	1	29	0.9	-17	0.7
COCc1ccc(O)c2ncccc12	0.8	0	30	0.8	44	0.7
c1ccc2c(Cn3ccnc3)c[nH]c2c1	0.9	1	12	0.9	3	0.9
CC1(C)Cc2ccccc2C2=NNC(=O)C2=N1	0.2	-1	69*	0.2	52*	0.3
Oc1ccc(N=Cc2ccc(O)c(O)c2)cc1	0.6	0	61*	0.5	58*	0.4
CCOC(=O)c1sc(-n2[nH]c(C)cc2=O)nc1C	1.6	-1	1	2.4*	9	1
COc1ccc(C(NC(=O)C2CCCCC2)c2c(O)ccc3ccccc23)cc1 (stereo unspecified)	0.8	-1	22	0.8	-2	0.8
CON1C(=O)C(=O)N(OC)C(C)(C)C1(C)C	0.8	0	22	0.6	-1	0.8
c1ccc2[nH]c3cc4ncnc4cc3nc2c1	1.5	0	55*	1.2	31	0.4
COCCNC(=S)Nc1ccc(Cl)c(Cl)c1	1.1	0	6	1.1	6	0.9
CCOC(=O)N1CCN(S(=O)(=O)c2cc(C)c(C)cc2C)CC1	1	2	7	1	-3	0.9
Oc1ccc(-c2onc(C(F)(F)F)c2-c2cscn2)c(O)c1	0.9	430*	17	0.9	-2	0.8	Redox H2O2 DR=>50
CCOCCCNC(=S)NCCCNc1nc2ccc(C)cc2cc1C#N	1.6	0	17	2.1*	7	0.8
Cc1ccc2c(Cl)cc(Cl)c(OCC(=O)NCc3ccco3)c2n1	0.9	1	54*	1.1	28	0.5
COC(=O)CC1NCCc2cc(OC)c(OC)cc21 (stereo unspecified)	1.1	0	2	1.1	-5	1
CN1CCc2c(C#N)c(N3CCCCC3)nc(NCc3ccccc3)c2C1	0.7	0	17	0.5	23	0.8
CS(=O)(=O)C1=NSC2=NC(=O)/C(=C\c3cccn3-c3ccc(Cl)cc3)C(=N)N21	1.1	0	51*	1.1	-1	0.5
O=C(c1cc(COc2ccc(F)cc2Cl)on1)N1CCC(c2ccncc2)CC1	1	0	68*	1	10	0.3
COc1cc(CN2CCN(Cc3ccc([N+](=O)[O-])cc3)CC2)c([N+](=O)[O-])cc1OC	0.8	-2	30	0.4	12	0.7
O=C1C(=O)c2ccc(-c3ccccc3)cc2-c2ccccc21	1.2	315*	28	0.9	54*	0.7	Redox H2O2 DR=0.91*
SMILES	PMI act	Redox H2O2 prof	Diaphorase inh	PMI act hi M6P	G6PDH counter	Diaphorase act	others
CCSc1ccccc1C(=O)N1CCN(c2ccc([N+](=O)[O-])cc2)CC1	1	0	11	0.9	6	0.9
Cc1ccc2c(Cl)cc(Cl)c(OCC(=O)NC(=O)NCc3ccco3)c2n1	1	-5	24	1	6	0.8
O=C(NC1CCCCC1)Oc1cccc2ccccc12	0.7	0	28	0.4	52*	0.7
CC1=C(C#N)C(=O)NC(=O)/C1=C\c1ccc(-c2ccc(C)cc2[N+](=O)[O-])o1	0.9	-1	57*	0.5	14	0.4
O=C(Nc1ccc(Cl)cc1)[C@@H]1[C@@H]2C(=O)N(c3ccc4ccccc4c3)C(=O)[C@@H]2[C@H]2C=CC=NN21	1.5	1	40	2*	0	0.6
Cc1ccc(NC(=O)c2cccc(S(=O)(=O)N(C)c3ccccc3)c2)cc1S(=O)(=O)N1CCOCC1	0.8	0	21	1	9	0.8
COC(=O)[C@@H]1CCCN1C(=O)CCc1nnc(C2CCCCC2)o1	1	0	9	1	10	0.9
Cc1cccc2cc3c(N)c(C(=O)N4CCOCC4)sc3nc12	1.3	2	9	2.1*	15	0.9
CC1(C)Cn2c(nc(=O)c3c2NCN(CCc2ccccc2)C3)S1	1.1	0	-10	1.1	7	1.1
CCCCCc1ccc(OCCOCCn2c[n+](C)c3ccccc32)c(CCCCC)c1	1.1	0	-95	1.1	-4	2*
N=c1c(C(=O)NCc2ccco2)cc2c(=O)n3ccccc3nc2n1Cc1ccccc1	0.9	-2	3	1	7	1
Cc1ccccc1S(=O)(=O)/N=C(/c1ccccc1)N1CCOCC1	1	0	5	1	10	1
O=C(CCc1nnc(C2CCCCC2)o1)N1CCC(Oc2cccnc2)CC1	.	-1	.	.	8	.
Cc1sc2nc(CN3CCOCC3)[nH]c(=S)c2c1C	0.9	0	73*	0.9	-12	0.3
COc1ccc(-c2c(=O)n(OCc3ccccc3[N+](=O)[O-])c3ccccc3[n+]2[O-])c(OC)c1	1	-1	51*	1	-2	0.5
Cc1ccccc1C(=O)c1c[nH]c(C(=O)NCCc2ccccn2)c1	1.1	-2	4	0.6	8	1
Cc1ccc(C(=O)O)cc1NC(=S)NC(=O)c1ccc([N+](=O)[O-])c(C)c1	1.1	0	-2	1	0	1
CC1CCN(C(=O)Nc2ccc3nsnc3c2)CC1	0.6	-3	26	0.4	28	0.7
Nc1[nH]nc2nc(N3CCCC3)nc(-c3ccccc3)c12	1	0	-3	1	1	1
